From paper PMC4291291 (European journal of medicinal chemistry, 2014)
Values after ≈ are worked out from the molar mass of the structure shown.

Experiments:
human MK = conditions: at concentrations that effectively inhibit the S. pneumoniae system; cited from earlier work
[1] = Stability in human plasma at 37 °C; assay type: in vitro ADME
Stability in PBS buffer = assay type: physicochemical; conditions: pH 7.4
Procedure, shortened: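 Test compound (10 mM acetonitrile stock, diluted 1:10) incubated in PBS pH 7.4 at 37 °C. Aliquots were taken at various times and injected directly onto HPLC with UV detection; run twice per compound. t1/2 = ln(2)/b, where b is the slope of ln(remaining parent fraction) versus time (one-phase decay).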

[2] = test system: Streptococcus pyogenes (GAS 5448); assay: MIC against additional organisms; assay type: cell-based
[3] = test system: HaCaT human keratinocytes; assay: General cytotoxicity by lactate dehydrogenase; assay type: cell-based; conditions: concentrations up to 1.6 mM, 24 h
E. coli K12 = assay: MIC against additional organisms; assay type: cell-based
[4] = test system: Streptococcus pneumoniae strain TIGR4; assay: Minimal inhibitory concentration; assay type: cell-based
[5] = test system: vancomycin resistant Enterococcus (VRE); assay: MIC against additional organisms; assay type: cell-based
[6] = test system: Streptococcus agalactiae (GBS COH1); assay: MIC against additional organisms; assay type: cell-based
[7] = test system: Staphylococcus aureus (TCH1516); assay: MIC against additional organisms; assay type: cell-based
RAW murine macrophages = assay: General cytotoxicity by lactate dehydrogenase; assay type: cell-based; conditions: concentrations up to 1.6 mM, 24 h
[8] = Stability of prospective decomposition intermediates of 23 in PBS buffer; assay type: physicochemical
[9] = Enantiomeric ratio during incubation with human plasma; assay type: in vitro ADME; conditions: Chiral Cel OD-H
Procedure, shortened: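 Test compound (100 mM acetonitrile stock) added to human plasma, which was diluted with distilled water and pre-warmed 5 min, then incubated at 37 °C. At t1/4 and t1/2, portions were quenched with acetonitrile and run on HPLC with a Chiral Cel OD-H column; LC/MS also used. Ratio taken from each enantiomer's peak integration.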

[10] = Stability of ester promoiety in deuterated PBS buffer; assay type: physicochemical
Procedure, shortened: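 Deuterated PBS pH 7.4 in D2O (NaCl 137 mM, KCl 2.7 mM, Na2HPO4 10.1 mM, KH2PO4 1.8 mM). Test compound (1.0 mg, 4 μmol) dissolved in 800 μL of this buffer in an NMR tube and held at 37 °C. 1H NMR taken at 30 min, 1 h, 4 h, 24 h and 48 h. Decomposition judged from the integration ratio of impurity to parent signals.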

[11] = test system: bioactivity of mevalonate; conditions: 200 μM concentration; cited from earlier work
[12] = t1/2 (min) of carbonate analogues in human plasma, footnote a: hydrolysis occurred only at carbonate promoieties
[13] = Streptococcus pneumoniae, TIGR4, 24 h
[14] = t1/2 (min) of benzyl amide and ester analogues in human plasma, footnote a: hydrolysis occurred only at the acetyl promoiety

In the case of C[C@@](O)(CCOP(=O)(O)OP(=O)(O)O)CC(=O)O [DPM, 5-diphosphomevalonate], the “inhibition of human MK” value (human MK) is listed as “not inhibited”.

For CC1(CC(=O)Nc2ccccc2)CCOC(=O)O1 (stereo not shown) [10a, 2-(4-Methyl-2-oxo-1,3-dioxan-4-yl)-N-phenylacetamide], the half-life at 4 mM [1, 12] was under 0.05 h.

O=C(CC1(C(F)(F)F)CCOC(=O)O1)OCc1ccc(F)cc1F (stereo not shown) [25b, 2,4-Difluorobenzyl 2-(2-oxo-4-(trifluoromethyl)-1,3-dioxan-4-yl)acetate] gave a half-life (Stability in PBS buffer) of 5 h.

With O=C(CC1(C(F)(F)F)CCOC(=O)O1)OCc1ccc(F)cc1 (stereo not shown) [25a, 4-Fluorobenzyl 2-(2-oxo-4-(trifluoromethyl)-1,3-dioxan-4-yl)acetate] the MIC ([2]; Streptococcus pyogenes) was over 1600 µM, the half-life (Stability in PBS buffer) was 6 h and the “general cytotoxicity (LDH release vs media alone)” value [3] was “No evidence of general cytotoxicity”. For the same molecule, the MIC (E. coli K12; Escherichia coli, K12) was over 1600 µM, the “antibacterial activity against S. pneumoniae (in words)” value (“antibacterial activity” below) ([4]; S. pneumoniae, THB medium) was “marginally active” and the MIC [4, 13] was 1600 µM (≈ 538 µg/mL). It also gave an MIC ([5]; Enterococcus, VRE) of over 1600 µM, an MIC ([6]; Streptococcus agalactiae) of over 1600 µM and an MIC ([7]; Staphylococcus aureus) of over 1600 µM. The “general cytotoxicity (LDH release vs media alone)” value (RAW murine macrophages) was “No evidence of general cytotoxicity”.

With CC1(C)S[C@@H]2[C@H](NC(=O)Cc3ccccc3)C(=O)N2[C@H]1C(=O)O [penicillin G, reference compound] the MIC ([2]; Streptococcus pyogenes) was under 12.5 µM, the MIC (E. coli K12; Escherichia coli, K12) was under 12.5 µM and the MIC ([5]; Enterococcus, VRE) was under 12.5 µM. It also gave an MIC ([6]; Streptococcus agalactiae) of under 12.5 µM and an MIC ([7]; Staphylococcus aureus) of under 12.5 µM.

With O=C(CC1(C(F)(F)F)CCOC(c2ccccc2)O1)NCc1ccccc1 (stereo not shown) [32b, N-Benzyl-2-(2-phenyl-4-(trifluoromethyl)-1,3-dioxan-4-yl)acetamide] the “antibacterial activity” value ([4]; S. pneumoniae, THB medium) was “lack activity” and the MIC [4, 13] was over 1600 µM.

Molecule CC1(CC(=O)NCc2ccc(F)cc2)CCOC(=O)O1 (stereo not shown) [10c, N-(4-Fluorobenzyl)-2-(4-methyl-2-oxo-1,3-dioxan-4-yl)acetamide] has a half-life at 4 mM [1, 12] of 0.133 h.

Work on O=C(CC1(CF)CCOC(=O)O1)OCc1ccc(F)cc1F (stereo not shown) [18b, 2,4-Difluorobenzyl 2-(4-(fluoromethyl)-2-oxo-1,3-dioxan-4-yl)acetate] yielded a half-life (Stability in PBS buffer) of 22 h.

CC(O)(CCO)CC(=O)NCc1c(F)c(F)c(F)c(F)c1F (stereo not shown) [compound 34, 3,5-Dihydroxy-3-methyl-N-((perfluorophenyl)methyl)pentanamide] gave a half-life ([1]; half-life in human plasma) of over 2 h.

For O=C(CC1(CF)CCOC(=O)O1)OCc1ccc(F)cc1 (stereo not shown) [18a, 4-Fluorobenzyl 2-(4-(fluoromethyl)-2-oxo-1,3-dioxan-4-yl)acetate], the half-life (Stability in PBS buffer) was 26 h, the “antibacterial activity” value ([4]; S. pneumoniae, THB medium) was “generally inactive” and the MIC [4, 13] was over 1600 µM.

In the case of O=C1CC(O)(CF)CCO1 (stereo not shown) [compound 28, 6-fluoromevalolactone], the MIC ([2]; Streptococcus pyogenes (GAS 5448)) was over 1600 µM, the MIC (E. coli K12; E. coli K12) was over 1600 µM and the “potency relative to 6,6,6-trifluoromevalolactone (26)” value ([4]; S. pneumoniae MIC ratio) was 4 fold. For the same molecule, the MIC ([4]; S. pneumoniae, THB media) was 200 µM (≈ 29.6 µg/mL), the “MIC” value ([4]; S. pneumoniae, THB medium, 24 h, 37 °C, lowest drug concentration that reduced growth by 80% or more) was 200 µM (≈ 29.6 µg/mL) and the MIC ([5]; vancomycin resistant Enterococcus (VRE)) was over 1600 µM. For the same molecule, the MIC ([6]; Streptococcus agalactiae (GBS COH1)) was over 1600 µM and the MIC ([7]; Staphylococcus aureus (TCH1516)) was over 1600 µM.

For COC(=O)CC(O)(CF)CCOC(C)=O (stereo not shown) [38b, Methyl 5-acetoxy-3-(fluoromethyl)-3-hydroxypentanoate], the MIC [4, 13] was over 1600 µM.

For O=C1CC(O)(C(F)(F)F)CCO1 (stereo not shown) [compound 26, 4-Hydroxy-4-(trifluoromethyl)tetrahydro-2H-pyran-2-one], the MIC ([2]; Streptococcus pyogenes) was 200 µM (≈ 36.8 µg/mL), the half-life [8] was about 1 min and the “general cytotoxicity (LDH release vs media alone)” value [3] was “No evidence of general cytotoxicity”. For the same molecule, the MIC (E. coli K12; Escherichia coli, K12) was over 1600 µM, the MIC ([4]; Streptococcus pneumoniae, TIGR4) was 800 µM (≈ 147 µg/mL) and the MIC [4, 13] was 800 µM (≈ 147 µg/mL). The MIC ([5]; Enterococcus, VRE) was over 1600 µM, the MIC ([6]; Streptococcus agalactiae) was 800 µM (≈ 147 µg/mL) and the MIC ([7]; Staphylococcus aureus) was over 1600 µM. For the same molecule, the “general cytotoxicity (LDH release vs media alone)” value (RAW murine macrophages) was “No evidence of general cytotoxicity”.

With CC1(CC(=O)NCc2ccccc2)CCOC(=O)O1 (stereo not shown) [10b, N-Benzyl-2-(4-methyl-2-oxo-1,3-dioxan-4-yl)acetamide] the “integration ratio of each enantiomer” value ([9]; at 4 min) was 48/52, the “integration ratio of each enantiomer” value ([9]; at 8 min) was 46/54 and the half-life at 4 mM [1, 12] was 0.133 h.

For CC(=O)OCCC(C)(O)CC(=O)NCc1c(F)c(F)c(F)c(F)c1F (stereo not shown) [compound 35, 3-Hydroxy-3-methyl-5-oxo-5-(((perfluorophenyl)methyl)amino)pentyl acetate], the half-life at 4 mM [1, 14] was 0.333 to 0.5 h.

In the case of O=C(CC1(C(F)(F)F)CCOC(=O)O1)OCc1ccccc1 (stereo not shown) [compound 23, Benzyl 2-(2-oxo-4-(trifluoromethyl)-1,3-dioxan-4-yl)acetate], the half-life (Stability in PBS buffer) was 5 h.

CC1(CC(=O)Oc2ccccc2)CCOC(=O)O1 (stereo not shown) [9a, Phenyl 2-(4-methyl-2-oxo-1,3-dioxan-4-yl)acetate] gave a half-life at 4 mM [1, 12] of under 0.05 h.

In the case of CN[C@H](CC(C)C)C(=O)N[C@H]1C(=O)N[C@@H](CC(N)=O)C(=O)N[C@H]2C(=O)N[C@H]3C(=O)N[C@H](C(=O)N[C@H](C(=O)O)c4cc(O)cc(O)c4-c4cc3ccc4O)[C@H](O)c3ccc(c(Cl)c3)Oc3cc2cc(c3O[C@@H]2O[C@H](CO)[C@@H](O)[C@H](O)[C@H]2O[C@H]2C[C@](C)(N)[C@H](O)[C@H](C)O2)Oc2ccc(cc2Cl)[C@H]1O [vancomycin, reference compound], the MIC ([2]; Streptococcus pyogenes) was under 12.5 µM, the MIC (E. coli K12; Escherichia coli, K12) was under 12.5 µM and the MIC ([5]; Enterococcus, VRE) was under 12.5 µM. It also gave an MIC ([6]; Streptococcus agalactiae) of under 12.5 µM and an MIC ([7]; Staphylococcus aureus) of under 12.5 µM.

With CC(=O)OCCC(O)(CF)CC(=O)NCc1ccccc1 (stereo not shown) [38a, 5-(Benzylamino)-3-(fluoromethyl)-3-hydroxy-5-oxopentyl acetate] the MIC [4, 13] was over 1600 µM and the half-life at 4 mM [1, 14] was 0.333 to 0.5 h.

For O=C(CC1(CF)CCOC(=O)O1)OCc1ccccc1 (stereo not shown) [compound 16, Benzyl 2-(4-(fluoromethyl)-2-oxo-1,3-dioxan-4-yl)acetate], the half-life (Stability in PBS buffer) was 25 h, the “antibacterial activity” value ([4]; S. pneumoniae, THB medium) was “generally inactive” and the MIC [4, 13] was over 1600 µM.

CC1(CC(=O)Oc2ccc(F)cc2)CCOC(=O)O1 (stereo not shown) [9b, 4-Fluorophenyl 2-(4-methyl-2-oxo-1,3-dioxan-4-yl)acetate] showed a half-life at 4 mM [1, 12] of under 0.05 h.

For CCOC(=O)CC(O)(CF)CCOC(C)=O (stereo not shown) [38c, Ethyl 5-acetoxy-3-(fluoromethyl)-3-hydroxypentanoate], the MIC [4, 13] was over 1600 µM, the “decomposition after 48 h” value ([10]; deuterated PBS buffer pH 7.4, 37 °C, 48 h, 1H NMR integration ratio) was “less than 5%” and the half-life ([10]; deuterated PBS buffer, pH 7.4) was over 48 h.

In the case of 6-fluoromevalonate, the “block of the related bioactivity of mevalonate” value [11] is listed as “completely blocks”.

For CC1(CC(=O)OCc2ccccc2)CCOC(=O)O1 (stereo not shown) [compound 4, Benzyl 2-(4-methyl-2-oxo-1,3-dioxan-4-yl)acetate], the “integration ratio of each enantiomer” value ([9]; at 2 min) was 35/65, the “integration ratio of each enantiomer” value ([9]; at 4 min) was 41/59 and the half-life (Stability in PBS buffer) was over 48 h. The half-life at 4 mM [1, 12] was 0.0667 h.
